Screening data: PubChem BioAssay, several laboratories
Most compounds without a hit are left out; they make up all but 2.3% or so of the library.
Pemphigus Ab inh – blocks pemphigus antibody binding to human desmoglein-3 | P32926 | DSG3-coupled beads, scFv-anti-DSG3-GFP binding, flow cytometry; hits give low values | binding (percent of control), % at 10 µM | 0.48% of 310,000 active | AID 588358;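 active = binding more than 3 SD below its plate's average and above zero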;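 note: hits lower antibody fragment binding to DSG3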
Bim-Mcl-1 – disrupts Bim peptide binding to human Mcl-1; Bead-based flow cytometry, Bim peptide-Mcl-1 binding; inhibition, % at 10 µM; 0.1% of 190,000 active; in the data active = inhibition above about 40%;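 note: 0% = no compound tracer wells and 100% = peptide blocker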
Target sequence (Q07820 whole entry, looked up): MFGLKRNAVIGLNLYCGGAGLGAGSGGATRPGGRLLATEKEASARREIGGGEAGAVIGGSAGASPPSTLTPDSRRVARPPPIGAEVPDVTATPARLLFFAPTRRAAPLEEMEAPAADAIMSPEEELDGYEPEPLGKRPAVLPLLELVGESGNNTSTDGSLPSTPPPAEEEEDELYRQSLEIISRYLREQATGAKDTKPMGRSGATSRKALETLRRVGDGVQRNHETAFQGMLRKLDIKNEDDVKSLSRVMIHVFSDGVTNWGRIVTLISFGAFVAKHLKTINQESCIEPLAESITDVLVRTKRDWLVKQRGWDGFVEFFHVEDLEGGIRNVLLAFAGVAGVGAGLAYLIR
T cell HTS – T cell immune modulators affecting CD8 T cell-vesicle binding; 2C CD8+ T cell-vesicle binding, flow cytometry; hits give low values; response (vesicle binding), % at 7 µM; 0.068% of 330,000 active; AID 2052;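 active = response, share of CD8 T cells binding vesicles, and their 90th percentile fluorescence all below set limits, cut at about 80% in these data, passing the limit was not always enough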;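 note: values below 100% mean blocked vesicle binding to the CD8+ T cells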
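Material: murine 2C transgenic CD8+ T lymphocytes / Also added: QL9-peptide-loaded Drosophila micro-vesicles bearing Ld, ICAM-1 and B7-1 / Schedule: binding step 1.5 h, 37 °C, antibody labelling 20 min, ice / Signal: flow cytometry, PE anti-B7-1 (FL2) versus Alexa647 anti-CD8 (FL8), PFA-fixed / Evaluation: percent CD8+ FL2 mean versus row control / Benchmarks: naked versus QL9-loaded vesicles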
Mcl1-Noxa inh – Mcl-1/Noxa interaction inhibition; TR-FRET Mcl-1/Noxa peptide binding, 2 h; inhibition, % at 21.7 µM; 1.5% of 220,000 active; AID 1022;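 active = compounds that cut the protein-peptide binding signal by more than 50% relative to plate controls in a single-dose test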;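 note: His-tagged Mcl-1 with rhodamine Noxa BH3 peptide and terbium anti-His antibody; 0% = Mcl-1 plus Noxa peptide wells and 100% = peptide-only wells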
MCL1-BIM inh – disrupts human MCL1 binding to BIM-BH3 peptide | Q07820 | GST-MCL1 / FITC-Bim-BH3 fluorescence polarization | inhibition, % at 10.9 µM | 0.68% of 320,000 active;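 active = inhibition above the mean inhibition of all tested compounds plus 3 SD, set per campaign, cut at about 40% in these data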;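 note: 0% = DMSO wells and 100% = unlabeled Bim-BH3 peptide control; higher means more loss of mP so more displacement of Bim peptide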
Mcl1 Bid PPI – Mcl-1/Bid interaction inhibition | 0.97% of 220,000 active | TR-FRET Mcl-1/Bid-Dy647 peptide binding, 1536-well | Q07820 | AID 1021 | inhibition, % at 21.7 µM;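 active = compounds that cut the binding signal by more than half at the single screening dose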;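 note: His-tagged Mcl-1 with europium anti-His antibody binding Bid BH3 peptide; 0% = Mcl-1 plus peptide wells and 100% = peptide-only wells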
Bcl-xL conf – Bcl-xL (human) inhibition, MCL1 counter-screen confirmation | shares compounds with MCL1-BIM inh | GST-Bcl-xL / FITC-Bim BH3 peptide FP binding | inhibition, % at 10.9 µM | 54% of 1,700 active | AID 2166;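 active = inhibition above a cutoff equal to the mean inhibition of all tested compounds plus 3 SD, cut at about 30% in these data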;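 note: 0% = DMSO wells and 100% = unlabeled Bim BH3 control peptide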
Target sequence (Q07817 whole entry, looked up): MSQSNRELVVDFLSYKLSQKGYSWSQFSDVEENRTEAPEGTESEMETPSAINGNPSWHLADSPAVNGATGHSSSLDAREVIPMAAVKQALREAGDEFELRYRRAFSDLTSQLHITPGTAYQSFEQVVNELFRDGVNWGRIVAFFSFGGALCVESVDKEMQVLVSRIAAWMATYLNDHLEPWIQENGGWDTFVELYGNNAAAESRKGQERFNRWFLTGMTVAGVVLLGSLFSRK
MCL1 inh confirm – confirmation of human MCL1 and BIM-BH3 interaction inhibitors; inhibition, % at 10.9 µM; shares compounds with MCL1-BIM inh; AID 2168; 61% of 1,700 active; GST-MCL1 / FITC-Bim-BH3 fluorescence polarization;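 active = inhibition above the average of all tested compounds plus 3 SD, cut at about 40% in these data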;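 note: 0% = DMSO wells and 100% = unlabeled Bim-BH3 control peptide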
An asterisk follows results filed as active; i = inactive; nt = no result given; + = active, no number.

SMILES | Pemphigus Ab inh | Bim-Mcl-1 | T cell HTS | Mcl1-Noxa inh | MCL1-BIM inh | Mcl1 Bid PPI | Bcl-xL conf | MCL1 inh confirm
O=C(Oc1ccc2c(c1)O/C(=C\c1ccncc1)C2=O)c1cccs1 | 93.5 | nt | 280.3 | 37.3 | 81.8* | 35.8 | 34.5* | 45.9*
CCOC(=O)c1c(C)[nH]c(C(=O)COC(=O)CCNS(=O)(=O)c2ccc(NC(C)=O)cc2)c1C | nt | nt | 687.5 | nt | nt | nt | nt | nt
Nc1ccc(N2CCCCCC2)cc1 | nt | 7.0 | 135.8 | 65.0* | 41.7* | -19.3 | 38.3* | 57.4*
O=C(COc1ccccc1)Nc1cccc(-c2ccc(N3CCOCC3)nn2)c1 | 103.3 | nt | 317.0 | nt | -0.1 | nt | nt | nt
CCOC(=O)COn1c(=O)c(-c2ccc(OC)c(OC)c2)[n+]([O-])c2ccccc21 | nt | -8.0 | 564.6 | 34.8 | 71.8* | 0.6 | 18.4 | 13.2
COC(=O)c1ccccc1NC(=O)C/C(C)=N/NC(=O)Cc1ccc(Cl)cc1 | 96.9 | nt | 483.7 | nt | 53.4* | nt | -1.5 | 25.2
c1cc(CNc2ccc3c(c2)OCO3)ccn1 | 92.5 | -4.0 | 450.5 | 23.9 | 85.4* | -51.0 | 64.3* | 80.9*
CC(C(=O)Nc1ccc(C(=O)O)c(O)c1)N1C(=O)/C(=C\c2ccco2)SC1=S (stereo not given) | 97.9 | nt | 326.9 | nt | 90.9* | nt | 46.2* | 80.5*
O=c1[nH]c(-[n+]2ccccc2)c(/C=N/NC([S-])=Nc2ccccc2)s1 | nt | nt | 468.3 | 12.7 | 183.4* | -12.7 | 109.7* | 126.7*
C=CCn1c(SCC(=O)c2ccc(O)c(O)c2)nnc1-c1cccnc1 | 100.6 | nt | 409.9 | 58.0* | 40.8* | -35.9 | 12.1 | 47.2*
O=C(O)c1ccc2c(c1)C(=O)/C(=C\c1ccco1)C2=O | 86.5 | 3.0 | 403.1 | 66.5* | 63.9* | -48.6 | 25.1 | 26.4
O=C(O)CN1C(=O)/C(=C\c2cc(Br)ccc2OCc2ccc([N+](=O)[O-])cc2)SC1=S | 102.4 | nt | 115.5 | nt | 72.3* | nt | 37.2* | 61.3*
Cc1ccccc1C(=O)Nc1cccc(NC(=S)NC(=O)c2cccs2)c1 | 109.0 | -1.0 | 222.3 | 3.3 | 6.6 | -21.6 | nt | nt
COc1ccc(NC(=O)/C=C/c2cccc(Br)c2)cn1 | 88.3 | nt | 382.3 | nt | 98.8* | nt | 74.2* | 85.5*
CSc1c(C#N)c(N)nc2sc(C(=O)c3ccccc3)c(N)c12 | 107.9 | nt | i | 6.4 | 58.3* | -38.1 | 70.9* | 87.2*
CCC1(CC)NC(=O)N(CC(=O)OCC(=O)Nc2ccc(OC(F)(F)F)cc2)C1=O | 98.0 | nt | 362.5 | nt | 1.2 | nt | nt | nt
c1ccc2oc(SCc3cn4ccsc4n3)nc2c1 | nt | -3.0 | 517.7 | 26.8 | 2.9 | -18.7 | nt | nt
Cc1noc(C)c1NC(=O)N(C)C[C@H]1OCc2cn(nn2)CCCC(=O)N([C@@H](C)CO)C[C@@H]1C | 105.2 | nt | nt | nt | nt | nt | nt | nt
CC(=O)C1=C(C)NC(SCC(=O)c2ccc(Cl)cc2)=C(C#N)C1CC(C)C (stereo not given) | 116.7 | -2.0 | 433.5 | 11.0 | 1.4 | -57.5 | nt | nt
CC1CC(C)CN(C(=O)C2CCN(S(=O)(=O)c3c(Cl)cccc3Cl)CC2)C1 (stereo not given) | nt | nt | 225.2 | nt | -1.3 | nt | nt | nt
CC(OC(=O)c1cc2sccc2n1C)C(=O)NCc1cccs1 (stereo not given) | 96.6 | -1.0 | nt | 23.1 | 3.0 | 5.8 | nt | nt
Cc1ccc(-c2nn3c(C)nnc3s2)cc1NC(=O)c1ccco1 | 107.2 | -5.0 | 79.7 | -9.0 | 6.8 | -6.4 | nt | nt
C=CCn1c(O)c(N=NC(=O)c2ccccc2NS(=O)(=O)c2cccs2)c2ccccc21 | 99.6 | 10.0 | 327.4 | 16.3 | 49.5* | -11.8 | 78.8* | 120.2*
CC(C)(CCC(=S)N1CCOCC1)c1ccccc1 | 92.5 | nt | nt | nt | nt | nt | nt | nt
CC(=O)Oc1ccc2c(c1)Oc1cc(OC(C)=O)ccc1C21OC(=O)c2ccccc21 | i | nt | i | 4.0 | + | -7.2 | 153.9* | 186.1*
Cc1nnc(SCC(=O)NC2(C#N)CCCCC2)n1N | 98.3 | nt | nt | nt | nt | nt | nt | nt
CCOC(=O)C1=C(CSc2nc3c(cc2C#N)CCC3)OC(N)=C(C#N)C1c1ccccc1 (stereo not given) | 120.1 | 0.0 | nt | 24.7 | 6.3 | -28.7 | nt | nt
O=C(N/N=C/c1cc(Br)ccc1OC(=O)c1ccc(Br)cc1)c1ccncc1 | 103.5 | nt | 168.7 | nt | -0.1 | nt | nt | nt
